Measurements reported in ChEMBL document CHEMBL4513216, “Probing the Open Global Health Chemical Diversity Library for Multistage-Active Starting Points for Next-Generation Antimalarials” (ACS Infect Dis, 2020).

Experiment: Toxicity liver stage against HepG2, at 10uM
Format: cell-based
Parameters: test concentration 10 uM, cell line HepG2-A16-CD81EGFP
Conditions: human, HepG2-A16-CD81EGFP cells; read-out: INHIBITION
Outline: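 Uninfected HepG2-A16-CD81EGFP cells, 3 × 10^3 per well, 1536-well, plated on prespotted compound at 10 μM final, parasite-free screening media added to match infected plates; puromycin 10 μM positive, DMSO 0.5% negative; run in parallel with 48 h PbLuc assay at 37 °C, 5% CO2; viability by CellTiter-Glo luminescence, normalized to controls.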

Row | Structure (SMILES) | cytotoxicity at 10 µM [%]
1 | Cc1c(C(=O)O)sc2nc(C(F)(F)F)ccc12 | 1.5
2 | Cc1nc(C(=O)Nc2cccnc2)c(C(C)C)s1 | -2.36
3 | CC(C)CNC(=O)C1CC(=O)N(c2n[nH]c3ccccc23)C1 (configuration not stated) | -11.6
4 | O=C(c1ccno1)N1CC2(CCC(C(=O)N3CCCC3)O2)C1 (configuration not stated) | -157
5 | Cc1ccc(CN2CC[C@H]3C(=O)N(c4cccnc4)CCO[C@H]3C2)o1 | 7.8
6 | COCC1c2nnn(CC3CC3)c2CCN1C(=O)c1cc(C)[nH]c1C (configuration not stated) | -140
7 | Cc1noc(C)c1CN1CC2(CCN(C(=O)c3cc[nH]n3)C2)CC1=O (configuration not stated) | 12.2
8 | Cc1nc(CN2CCO[C@H]3CN(C(=O)c4ccncc4)C[C@H]32)cs1 | -146
9 | O=C(O)C1CCN(C(=O)CCn2ccc3cc(Br)ccc32)CC1 | 15.5
10 | Cc1cccc(-c2cc(C(=O)O)sn2)c1 | -0.475
11 | CS(=O)(=O)N1CCC(Oc2cnccn2)CC1 | 0.097
12 | Cn1cc(C2CC(=O)NC23CCN(c2ncc(F)cn2)CC3)cn1 (configuration not stated) | -5.39
13 | CCn1nc(C)c(NC(=O)c2cc(NC(=O)C(C)C)n(C)n2)c1C | 0.568
14 | CN1CCN(C(=O)c2cc(-c3cccs3)cs2)CC1 | 3.51
15 | CNC(=O)CCc1cc(C2CCCCN2C)nc(C)n1 (configuration not stated) | -0.956
16 | Cc1nc(C(Cc2ccsc2)NC(=O)CCN2CCOCC2)sc1C (configuration not stated) | 7.04
17 | CC(C)CCNC(=O)C1CCCN1C(=O)Nc1cccc(F)c1 (configuration not stated) | -1.04
18 | C[C@]1(O)CCN(Cc2ncccc2F)C[C@@H]1Oc1ccccc1 | -21.4
19 | Cc1cc2c(=O)n3c(nc2s1)CCN(C(=O)c1cnn(C)c1)CC3 | -1.94
20 | Cc1cccc(C(=O)NCCS(=O)(=O)Cc2ccccc2)c1 | -7.43
21 | Cc1nc2cc(F)ccc2cc1C(=O)N1CCN(CC(C)O)CC1 (configuration not stated) | 2.49
22 | CN1CCOC(CNCc2cnc(C(C)(C)C)s2)C1 (configuration not stated) | -2.87
23 | Cc1nc(C)c(C(=O)N2CCc3ccc(F)cc3C2C)o1 (configuration not stated) | -1.65

Row | Structure (SMILES) | cytotoxicity at 10 µM [%]
24 | Cc1nc(C)n(CC2CCCN2c2ncnc3sc(C)c(C)c23)n1 (configuration not stated) | 21.4
25 | CCCN(CC(=O)NC)C(=O)c1ccc(-c2nc(C)cs2)cc1 | -20.8
26 | Cn1cc(N2CCN(c3ccc(C#N)c(Cl)c3)CC2=O)cn1 | -3.81
27 | N#Cc1ccc(CN2CCC(CN3CCOCC3)C2)cc1 (configuration not stated) | -7.01
28 | N#CC1(NC(=O)c2c(F)ccc(OC(F)F)c2F)CCOCC1 | -8.29
29 | O=C(NCCCN1CCOCC1)C(OC1CCCC1)c1ccccc1 (configuration not stated) | -5.95
30 | Cn1cc(C2(C)CN(c3ncccc3C#N)CCO2)cn1 (configuration not stated) | 4.48
31 | CC(C)(C)[S+]([O-])CCNC(=O)c1csc(NC2CC2)n1 (configuration not stated) | 13.4
32 | O=C(NCCNC(=O)c1ccc(Cl)cc1)NCCn1cccc1 | 5.95
33 | CC(=O)c1c(F)cccc1NC1CCN(S(=O)(=O)C2CC2)CC1 | 12.5
34 | CN1CCN(C(=O)NCCNc2ncccn2)Cc2ccccc21 | -4.47
35 | CC(NC(=O)NCCCn1cccn1)c1ccccn1 (configuration not stated) | -11.5
36 | O=C(CCNS(=O)(=O)c1ccc(Cl)cc1)NCc1ccoc1 | -11.8
37 | CN(Cc1nnc(C2CC2)n1C)C1CCN(Cc2ccccc2)C1 (configuration not stated) | -4.45
38 | CCN(Cc1nc2c(cnn2C)c(=O)[nH]1)c1ccccc1C | 2.78
39 | O=C(NCc1ccncc1)N1CCSCC1CCO (configuration not stated) | 2.3
40 | CN(Cc1ccncc1)C(=O)c1ccc(F)c(NS(C)(=O)=O)c1 | -0.453
41 | CN(C(=O)CNC(=O)CC(C)(C)C)C1CCN(c2ccccn2)CC1 | 13.9
42 | Cn1cc(C(C)(O)CNC(=O)c2ccc(Br)s2)cn1 (configuration not stated) | -52.7
43 | O=C(CNc1cc2c(cc1Br)OCCO2)NC1CCS(=O)(=O)C1 (configuration not stated) | 6.43
44 | N#Cc1cc(N2CCC(CS(N)(=O)=O)CC2)nc2ccccc12 | -6.03
45 | COCCN(Cc1ccco1)Cc1nc(-c2ccccc2C)no1 | 6.72
46 | COCCN(c1ccncc1)S(=O)(=O)c1cc(C)c(F)cc1F | -6.54

Row | Structure (SMILES) | cytotoxicity at 10 µM [%]
47 | CCS(=O)(=O)CC(=O)Nc1cccc2c1CN(CC(C)C)C2 | 2.25
48 | CS(=O)(=O)N(Cc1ccon1)c1cccc(Br)c1 | 7.57
49 | Cc1oc(-c2cccs2)nc1C(=O)N(C)C1(C#N)CCC1 | 5.09
50 | CC(O)CN1CCC(CN(C)Cc2ccc(C#N)cc2F)CC1 (configuration not stated) | -1.87
51 | CC(C)CNc1nnc(SC(C(=O)NCc2cccnc2)C(C)C)s1 (configuration not stated) | -5.9
52 | CC(C)(C)C(O)CN1CCN(CCOCC(F)(F)F)CC1 (configuration not stated) | -2.02
53 | COc1ccccc1NC(=O)NCCCC(=O)Nc1cn[nH]c1 | -9.55
54 | Cc1[nH]ncc1C(=O)N(CC(C)C)CC(O)c1ccc(F)cc1 (configuration not stated) | -1.61
55 | Cc1nc(S(=O)(=O)N2CCSC3(CCCCC3)C2)cn1C | -9.2
56 | COC(C)(C)c1noc(C2(C#N)CCCC2)n1 | -5.11
57 | CCCNC(=O)NC(=O)CNc1c(F)cccc1N1CCCC1 | 0.266
58 | COc1ccccc1N(C)Cc1nc2c(cnn2C)c(=O)[nH]1 | -8.48
59 | O=C(Nc1ccc(N2CCCC2)nc1)N1CCc2sccc2C1 | -16.6
60 | Cc1c(CC(=O)N2CCN(CC(F)(F)F)CC2)nnn1-c1ccccc1 | -14.8
61 | CC1CCN(CCNC(=O)c2ccccc2N2CCOCC2)CC1 | -6.05
62 | COc1ncccc1C(=O)N1CCn2c(COCC3CC3)cnc2C1C (configuration not stated) | -1.03
63 | CN1CCN(C(=O)N2CC[C@@](O)(c3ccccc3)[C@H]3CCCC[C@@H]32)CC1 | -9.67
64 | CC(C)N(CCO)C(=O)C1CCC(=O)N(Cc2ccc(Cl)cc2)C1 (configuration not stated) | -4.9
65 | NCCO[C@H]1C[C@@H](O)C12CCN(C(=O)COc1cccc(Cl)c1)CC2 | -4.32
66 | CCN1CCC(c2nnc(CN3CCCC3)n2C2CC2)CC1 | -7.3
67 | CCC(=O)N1CCc2[nH]cnc2C12CCN(CC1CCOC1)CC2 (configuration not stated) | -0.264
68 | Cc1nn(C)c2nc(N3CCCCC3c3ccc(F)cc3)sc12 (configuration not stated) | -7.88
69 | CSCCC(=O)N1CCCCC1CCn1cccn1 (configuration not stated) | -1.94

Row | Structure (SMILES) | cytotoxicity at 10 µM [%]
70 | CN(C)C(Cn1ccnc1-c1nccn1C)c1ccccc1Cl (configuration not stated) | -0.0184
71 | CN(Cc1cc(C(C)(C)C)n[nH]1)C(=O)c1cn2ccsc2n1 | -12.6
72 | Cc1ccc(C2(O)CCN(C(=O)c3sccc3S(N)(=O)=O)CC2)nc1 | -3.3
73 | COc1nc2c(cc1C(=O)N(C)Cc1noc3c1CCCC3)CCC2 | 0.224
74 | COc1ccc2c(C)c(C(=O)N3CCC(NC(C)=O)C3)oc2c1 (configuration not stated) | 7.72
75 | CCn1ccnc1CN(C)C1CCCN(Cc2ccccc2F)C1 (configuration not stated) | 4.77
76 | CC(C)N1CC(C(=O)N2CCC(Oc3ccccc3Cl)CC2)CC1=O (configuration not stated) | -3.21
77 | Cc1nn(C)cc1Cn1c(=O)c(C)nc2ccccc21 | -1.21
78 | COc1ccc(C(=O)N2CCC(C3CCN(c4ncccn4)CC3)C2)o1 (configuration not stated) | -12.5
79 | Cc1nc[nH]c1-c1nnc(SCC(=O)O)n1-c1ccccc1C(F)(F)F | 0.0448
80 | CCNc1nc(C)c(C(=O)N2CCN(c3ncccc3C)CC2)s1 | 3.77
81 | CCN1CCCC1CNC(=O)c1cc(COc2ccccc2F)[nH]n1 (configuration not stated) | -4.17
82 | CC(C)c1ccc(OCC(=O)N(C)C)cc1 | -2.82
83 | O=C(c1cccnc1N1CCCCC1)N1CCCC(n2cccn2)C1 (configuration not stated) | -0.438
84 | Cc1nc(CN2CCCC(N(C)CCCc3ccccc3)C2)no1 (configuration not stated) | -0.704
85 | O=C(NC1CC1)N1CCN(c2cnccn2)CC1 | -7.39
86 | COc1ncccc1CNC(=O)c1cnccn1 | -8.77
87 | CC(C)(C)NC(=O)CCOc1cccc(F)c1 | -4.95
88 | CSC(C)C(=O)NCc1ccnc(N2CCN(C)CC2)c1 (configuration not stated) | -15.3
89 | CN(C)CC(=O)N1CCN(CC(O)c2ccc(F)cc2)CC1 (configuration not stated) | -9.11
90 | Clc1snnc1CN1CCCC1Cn1cncn1 (configuration not stated) | -20.7
91 | Cc1cc(C)n(C2CCCN(C(=O)CCOc3ccccc3F)C2)n1 (configuration not stated) | -6.19
92 | COc1cc(S(=O)(=O)N2CCc3ccc(Cl)cc32)cc(C(=O)O)c1OC | -1.34

Row | Structure (SMILES) | cytotoxicity at 10 µM [%]
93 | CCn1cnnc1CNC(=O)N1CCC(CN2CCOCC2)CC1 | -7
94 | CC(Cc1cccc(Cl)c1)NC(=O)Nc1cnn(CC(N)=O)c1 (configuration not stated) | -15
95 | Cc1ccc(-c2nc(CC(=O)N3CCN(c4cnccn4)CC3)cs2)o1 | -13
96 | CCc1nc(CN2CCCN(CC(O)c3ccccc3)CC2)no1 (configuration not stated) | -14
97 | CC(NC(=O)NCCCN(C(C)C)S(C)(=O)=O)c1ccncc1 (configuration not stated) | -14.9
98 | CN(C)c1ccc(CNC(=O)NCCc2cccs2)cn1 | -2.8
99 | O=C(Cc1ccc2c(c1)OCO2)N1CCN(c2cnccn2)CC1 | -5.51
100 | O=C(CCC1CCCO1)NS(=O)(=O)c1ccc(Cl)cc1 (configuration not stated) | -9.36
101 | c1ccc(CN2CCNCC(Cc3cnccn3)C2)cc1 (configuration not stated) | -8.65
102 | CS(=O)(=O)N1CCC2(CCCN(Cc3ccccn3)C2)C1 (configuration not stated) | -148
103 | O=C(C[C@@H]1COC[C@H]2CN(Cc3cccnc3)C[C@@H]12)N1CCCC1 | -128
104 | Cc1cccc(N2CCc3ncnc(C4CC4)c3CC2)n1 | -148
105 | CCn1ncc2c1CN(C(=O)c1cc(C)oc1C)CC2COC (configuration not stated) | 13
106 | c1cc(CN2CCN3C[C@H](Oc4cncnc4)C[C@H]3C2)ccn1 | -108
107 | Cc1nc(CN2CCOCC3(CCN(c4cnccn4)CC3)C2)cs1 | 7.37
108 | Cc1ccc(CN2C[C@H](C(=O)N3CCCCO3)[C@@H]3CCO[C@@H]3C2)o1 | 9.46
109 | Cc1nc(CN2C[C@@H]3CN(c4ncccn4)C[C@@H]3C2=O)cs1 | 5.16
110 | COCc1nn(C(C)C)c2c1CCN(Cc1nccs1)C2 | 8.42
111 | CC[C@@H]1N(Cc2ccoc2)CCC[C@]12CCC(=O)N2CCOC | 11
112 | O=C([C@@H]1COC[C@H]2CN(c3ccncn3)C[C@H]21)N1CCCCO1 | -132
